Each compound was assayed against Cannabinoid receptor 1 (Rattus norvegicus, UniProt P20272) (assay: Displacement of [3H]SR141716 from CB1 receptor in rat cerebellum homogenate).
Assay type: tissue-based
How it was run: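 Competition binding against [3H]SR141716 in rat cerebellum homogenates. Each concentration was run in triplicate, and each experiment was repeated three times. Data were fitted by non-linear regression, and values are mean ± SEM of three experiments.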

Chain of Cannabinoid receptor 1 (P20272 whole entry): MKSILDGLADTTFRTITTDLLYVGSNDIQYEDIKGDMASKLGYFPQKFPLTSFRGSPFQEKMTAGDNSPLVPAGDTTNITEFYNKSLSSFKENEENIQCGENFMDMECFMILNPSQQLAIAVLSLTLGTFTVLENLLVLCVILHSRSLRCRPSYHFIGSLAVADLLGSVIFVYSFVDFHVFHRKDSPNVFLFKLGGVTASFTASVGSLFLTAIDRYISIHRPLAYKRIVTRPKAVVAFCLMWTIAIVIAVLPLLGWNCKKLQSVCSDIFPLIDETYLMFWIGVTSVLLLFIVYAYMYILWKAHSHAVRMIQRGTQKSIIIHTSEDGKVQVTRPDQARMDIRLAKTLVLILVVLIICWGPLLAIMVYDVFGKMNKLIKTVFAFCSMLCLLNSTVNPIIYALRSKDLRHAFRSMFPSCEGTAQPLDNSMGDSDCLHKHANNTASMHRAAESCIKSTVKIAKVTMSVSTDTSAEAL

Row | SMILES | Ki [nM]
1 | O=C(NN1CCCCC1)c1nnn(-c2ccc(Cl)cc2Cl)c1-c1ccc(Cl)cc1 | 590
2 | O=C(Oc1ccccc1)c1nnn(-c2ccc(Cl)cc2Cl)c1-c1ccc(Cl)cc1 | 11
3 | O=C(OCc1ccccc1)c1nnn(-c2ccc(Cl)cc2Cl)c1-c1ccc(Cl)cc1 | 97
4 | COC(=O)c1nnn(-c2ccc(Cl)cc2)c1-c1ccc(Cl)cc1 | 4400
5 | CCCOC(=O)c1nnn(-c2ccc(Cl)cc2Cl)c1-c1ccc(Cl)cc1 | 4.6
6 | Clc1ccc(-c2cnnn2-c2ccc(Cl)cc2)cc1 | 6900
7 | Clc1ccc(-c2cnnn2-c2ccc(Cl)cc2Cl)cc1 | 1420
8 | O=C(OC1CCCCC1)c1nnn(-c2ccc(Cl)cc2Cl)c1-c1ccc(Cl)cc1 | 240
9 | CCOC(=O)c1nnn(-c2ccc(Cl)cc2Cl)c1-c1ccc(Cl)cc1 | 180
10 | COC(=O)c1nnn(-c2ccc(Cl)cc2Cl)c1-c1ccc(Cl)cc1 | 66

Reference: ChEMBL document CHEMBL1143271, “Synthesis and CB1 cannabinoid receptor affinity of 4-alkoxycarbonyl-1,5-diaryl-1,2,3-triazoles” (Bioorg Med Chem Lett, 2009)
